# Data from PMC13201524 (Journal of structural biology, 2025).
# Residue numbers refer to the chain shown, from its start. Numbers in names are those of the source. Entries after “also recorded” stand apart in the source; their conditions may differ. Like-named read-outs stand apart in the source and are kept apart here.
# T1: mScn (Mus musculus, UniProt P11672)
# T1 sequence (P11672 with tags, fused parts or gaps): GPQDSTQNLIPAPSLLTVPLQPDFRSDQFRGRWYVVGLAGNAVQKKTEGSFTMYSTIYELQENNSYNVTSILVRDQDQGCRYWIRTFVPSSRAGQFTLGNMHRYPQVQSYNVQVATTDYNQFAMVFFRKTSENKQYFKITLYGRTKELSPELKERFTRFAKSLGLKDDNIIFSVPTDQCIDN
# B1: Y138A: hScn_C87S point mutant, best performing loss of binding mutant (protein, UniProt P80188 21-198, looked up, variant C87S Y138A)
# Neutrophil …: QDSTSDLIPAPPLSKVPLQQNFQDNQFQGKWYVVGLAGNAILREDKDPQKMYATIYELKEDKSYNVTSVLFRKKKCDYWIRTFVPGSQPGEFTLGNIKSYPGLTSYLVRVVSTNYNQHAMVFFKKVSQNREYFKITLAGRTKELTSELKENFIRFSKSLGLPENHIVFPVPIDQCIDG
# B2: T54R: hScn_C87S point mutant, best performing gain of binding mutant (protein, UniProt P80188 21-198, looked up, variant C87S T54R)
# Neutrophil …: B1 Neutrophil … with T54R, A138Y
# How the values were obtained:
# mScn = molecular target: T1, mScn; assay: 1H-15N Trosy HSQC NMR screening and titration on mScn; assay type: binding; conditions: FDA-approved drugs library and Vanderbilt discovery library; peak shifts of mScn
# In short: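 15N-labelled mScn was expressed in E. coli BL21(DE3) as a 6His-GB1 fusion, and the GB1 tag was cleaved with HRV3C. Screening used pools of 12 compounds (1 μl each of 10 mM DMSO stock) with 20 μM mScn in 100 mM sodium phosphate pH 6.0, 5 vol% D2O and 2 vol% DMSO. Hits were re-tested singly, then titrated with 50 μM mScn (5 vol% DMSO) at protein:ligand ratios from 1:0 to 1:10.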
# [1] = ref Gleiter and Mörike, 2002; Buter et al., 1999; cited from earlier work
# [2] = ref Gleiter and Mörike, 2002; Buter et al., 1999; cited from earlier work; remark: listed apart in the source
# hScn = conditions: read-out: binding affinity; ref Goetz et al., 2002; Hohlbaum et al., 2018; cited from earlier work
# [3] = Isothermal titration calorimetry; assay type: binding
# In short: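 Monomeric hScn C87S (and mutants) was expressed in E. coli on M9 medium and purified by Ni-NTA and size exclusion. The protein sat in the cell and the test compound in the syringe, both in matched 100 mM sodium phosphate pH 6.0 with 2% DMSO. Runs were at 25°C and 750 rpm: a 0.4 μL first injection, then at least 19 injections of 2 μL spaced 150 s. A ligand-into-buffer reference titration was run.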
molecule,measurement,setting,value
CCOc1nc2cccc(C(=O)O)c2n1Cc1ccc(-c2ccccc2-c2nc(=O)o[nH]2)cc1 [azilsartan],NMR screening / titration result in words,mScn,identified hits
CCOc1nc2cccc(C(=O)O)c2n1Cc1ccc(-c2ccccc2-c2nnn[nH]2)cc1 [candesartan],plasma protein binding,[1],exceeding 99%
same,NMR screening / titration result in words,mScn,tightest binding; also recorded: medium to low affinity
same,maximal plasma concentration,[2],around 0.227 μM
O=C(N[C@H]1COC(=O)[C@@H](NC(=O)c2cccc(O)c2O)COC(=O)[C@@H](NC(=O)c2cccc(O)c2O)COC1=O)c1cccc(O)c1O [enterobactin],Kd,hScn,0.41 ± 0.11 nM
CCCCC(=O)N(Cc1ccc(-c2ccccc2-c2nnn[nH]2)cc1)[C@H](C(=O)O)C(C)C [valsartan],NMR screening / titration result in words,mScn,identified hits
B1,increase of KD (decrease in binding affinity) compared to wild type,"[3]; ITC, candesartan",fivefold
B2,Kd,"[3]; read-out: ITC KD1, first binding event, value in nM",115 nM
same,Kd,"[3]; read-out: ITC- KD2, second binding event",3500 nM
